Test results as given in ChEMBL document CHEMBL4145448, “Broad activity of diphenyleneiodonium analogues against Mycobacterium tuberculosis, malaria parasites and bacterial pathogens” (Eur J Med Chem, 2018).

Experiments:
Pseudomonas aeruginosa [1] = test: Antibacterial activity against Pseudomonas aeruginosa ATCC 27853 after 18 hrs by broth microdilution method; assay type: functional; conditions: ATCC 27853, 18 h
Outline: (§1)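 Broth microdilution per CLSI in cation-adjusted Mueller-Hinton broth. 100 µL inoculum (~10^6 cfu/mL in CaMHB) mixed with 100 µL CaMHB containing compound, 0 to 128 µM. Incubated 18 h at 37 °C. MIC taken as the lowest concentration with no visible growth. Polymyxin B served as positive control. Isolates were stored at -80 °C in tryptone soy broth with 20% glycerol.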

Pseudomonas aeruginosa [2] = test: Antibacterial activity against Pseudomonas aeruginosa isolate 18878B klon 1 after 18 hrs by broth microdilution method; assay type: functional; conditions: isolate 18878B klon 1, 18 h; outline: as §1
Acinetobacter baumannii [3] = test: Antibacterial activity against Acinetobacter baumannii isolate 246-01-C after 18 hrs by broth microdilution method; assay type: functional; outline: as §1
Acinetobacter baumannii [4] = test: Antibacterial activity against Acinetobacter baumannii ATCC 17978 after 18 hrs by broth microdilution method; assay type: functional; conditions: ATCC 17978, 18 h; outline: as §1
Acinetobacter baumannii [5] = test: Antibacterial activity against Acinetobacter baumannii ATCC 19606 col10 after 18 hrs by broth microdilution method; assay type: functional; conditions: ATCC 19606 = CIP 70.34 = JCM 6841 col10, 18 h; outline: as §1
Klebsiella pneumoniae [6] = test: Antibacterial activity against Klebsiella pneumoniae ATCC 13883 after 18 hrs by broth microdilution method; assay type: functional; conditions: ATCC 13883, 18 h; outline: as §1
Klebsiella pneumoniae [7] = test: Antibacterial activity against Klebsiella pneumoniae isolate M320445 after 18 hrs by broth microdilution method; assay type: functional; conditions: isolate M320445, 18 h; outline: as §1
Klebsiella pneumoniae [8] = test: Antibacterial activity against Klebsiella pneumoniae isolate 1 after 18 hrs by broth microdilution method; assay type: functional; conditions: isolate 1, 18 h; outline: as §1
Klebsiella pneumoniae [9] = test: Antibacterial activity against Klebsiella pneumoniae isolate 224-11-C after 18 hrs by broth microdilution method; assay type: functional; outline: as §1
Enterococcus faecium = test: Antibacterial activity against vancomycin-resistant Enterococcus faecium ATCC 700221 after 18 hrs by broth microdilution method; assay type: functional; conditions: ATCC 700221, 18 h; outline: as §1
Klebsiella pneumoniae [10] = test: Antibacterial activity against Klebsiella pneumoniae isolate 248-33-D after 18 hrs by broth microdilution method; assay type: functional; outline: as §1
Escherichia coli [11] = test: Antibacterial activity against Escherichia coli N2381 after 18 hrs by broth microdilution method; assay type: functional; conditions: N2381, 18 h; outline: as §1
Escherichia coli [12] = test: Antibacterial activity against Escherichia coli N4149 after 18 hrs by broth microdilution method; assay type: functional; conditions: N4149, 18 h; outline: as §1
Escherichia coli [13] = test: Antibacterial activity against Escherichia coli N11281 after 18 hrs by broth microdilution method; assay type: functional; conditions: N11281, 18 h; outline: as §1
Staphylococcus aureus [14] = test: Antibacterial activity against methicillin-resistant Staphylococcus aureus ATCC 43300 after 18 hrs by broth microdilution method; assay type: functional; conditions: ATCC 43300, 18 h; outline: as §1
Staphylococcus aureus [15] = test: Antibacterial activity against vancomycin-intermediate Staphylococcus aureus ATCC 700698 after 18 hrs by broth microdilution method; assay type: functional; conditions: ATCC 700698, 18 h; outline: as §1
Staphylococcus aureus [16] = test: Antibacterial activity against vancomycin-resistant Staphylococcus aureus ATCC 700699 after 18 hrs by broth microdilution method; assay type: functional; conditions: ATCC 700699, 18 h; outline: as §1
[17] = Selectivity index, ratio of CC50 for human HepG2 cells in presence of 1% FBS to MIC for Pseudomonas aeruginosa ATCC 27853; assay type: toxicity; conditions: read-out: Selectivity Index
Outline: (§2)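 Selectivity index is CC50 (1% FBS) divided by MIC. […] They then got compound at 300 to 0.14 µM (3-fold steps) for 24 h at 37 °C, 5% CO2. Resazurin (10 µM, 2 h) was read at ex/em 560/590 in duplicate wells. For MIC, CLSI broth microdilution was run in CaMHB with ~10^6 cfu/mL inoculum and 0–128 µM compound.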

[18] = Selectivity index, ratio of CC50 for human HepG2 cells in presence of 1% FBS to MIC for Pseudomonas aeruginosa isolate 912; assay type: toxicity; conditions: read-out: Selectivity Index; outline: as §2
[19] = Selectivity index, ratio of CC50 for human HepG2 cells in presence of 1% FBS to MIC for Pseudomonas aeruginosa isolate 19147nm; assay type: toxicity; conditions: read-out: Selectivity Index; outline: as §2
[20] = Selectivity index, ratio of CC50 for human HepG2 cells in presence of 1% FBS to MIC for Pseudomonas aeruginosa isolate 18878B klon 1; assay type: toxicity; conditions: read-out: Selectivity Index; outline: as §2
[21] = Selectivity index, ratio of CC50 for human HepG2 cells in presence of 1% FBS to MIC for Pseudomonas aeruginosa isolate M146201; assay type: toxicity; conditions: read-out: Selectivity Index; outline: as §2
[22] = Selectivity index, ratio of CC50 for human HepG2 cells in presence of 1% FBS to MIC for Acinetobacter baumannii ATCC 19606; assay type: toxicity; conditions: read-out: Selectivity Index
[23] = Selectivity index, ratio of CC50 for human HepG2 cells in presence of 1% FBS to MIC for Acinetobacter baumannii isolate 246-01-C; assay type: toxicity; conditions: read-out: Selectivity Index
[24] = Selectivity index, ratio of CC50 for human HepG2 cells in presence of 1% FBS to MIC for Acinetobacter baumannii ATCC 17978; assay type: toxicity; conditions: read-out: Selectivity Index
[25] = Selectivity index, ratio of CC50 for human HepG2 cells in presence of 1% FBS to MIC for Acinetobacter baumannii ATCC 19606 col10; assay type: toxicity; conditions: read-out: Selectivity Index
[26] = Selectivity index, ratio of CC50 for human HepG2 cells in presence of 1% FBS to MIC for Acinetobacter baumannii ATCC 17978 col10; assay type: toxicity; conditions: read-out: Selectivity Index
[27] = Selectivity index, ratio of CC50 for human HepG2 cells in presence of 1% FBS to MIC for Klebsiella pneumoniae ATCC 13883; assay type: toxicity; conditions: read-out: Selectivity Index
[28] = Selectivity index, ratio of CC50 for human HepG2 cells in presence of 1% FBS to MIC for Klebsiella pneumoniae isolate M320445; assay type: toxicity; conditions: read-out: Selectivity Index
[29] = Selectivity index, ratio of CC50 for human HepG2 cells in presence of 1% FBS to MIC for Klebsiella pneumoniae isolate 1; assay type: toxicity; conditions: read-out: Selectivity Index
[30] = Selectivity index, ratio of CC50 for human HepG2 cells in presence of 1% FBS to MIC for Escherichia coli N11281; assay type: toxicity; conditions: read-out: Selectivity Index
[31] = Selectivity index, ratio of CC50 for human HepG2 cells in presence of 1% FBS to MIC for vancomycin-resistant Enterococcus faecium ATCC 700221; assay type: toxicity; conditions: read-out: Selectivity Index; outline: as §2
[32] = tested on: Mycobacterium tuberculosis; test: Antimycobacterial activity against Mycobacterium tuberculosis H37Rv ATCC 25618 after 7 days by resazurin dye based assay; assay type: functional; conditions: H37Rv ATCC 25618, 168 h
Outline: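 H37Rv grown at 37 °C in 7H9 with 10% ADC, 0.5% glycerol and 0.02% tyloxapol. Compounds serially diluted in water, 0 to 10 µM, in triplicate. Culture adjusted to OD600 0.001 and incubated 7 days at 37 °C. Resazurin (0.05% w/v) added for 4-24 h and fluorescence read at 590 nm. MIC is the lowest concentration giving complete growth inhibition versus untreated. Rifampicin served as control.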

[33] = Selectivity index, ratio of CC50 for human HepG2 cells in presence of 1% FBS to MIC for Mycobacterium tuberculosis H37Rv ATCC 25618; assay type: toxicity; conditions: read-out: Selectivity Index
[34] = Selectivity index, ratio of CC50 for human HepG2 cells in presence of 1% FBS to IC50 for CQ-sensitive GFP-fused Plasmodium falciparum D10; assay type: toxicity; conditions: read-out: Ratio IC50

Compound	MIC (Pseudomonas aeruginosa [1])	MIC (Pseudomonas aeruginosa [2])	MIC (Acinetobacter baumannii [3])	MIC (Acinetobacter baumannii [4])	MIC (Acinetobacter baumannii [5])	MIC (Klebsiella pneumoniae [6])	MIC (Klebsiella pneumoniae [7])	MIC (Klebsiella pneumoniae [8])	MIC (Klebsiella pneumoniae [9])	MIC (Enterococcus faecium)	MIC (Klebsiella pneumoniae [10])	MIC (Escherichia coli [11])	MIC (Escherichia coli [12])	MIC (Escherichia coli [13])	MIC (Staphylococcus aureus [14])	MIC (Staphylococcus aureus [15])	MIC (Staphylococcus aureus [16])	selectivity ratio [17]	selectivity ratio [18]	selectivity ratio [19]	further results
COc1ccc2c(c1)[I+]c1ccccc1-2	> 70 µM	18 µM	35 µM	18 µM	2.2 µM	> 70 µM	70 µM	> 70 µM	> 70 µM	4.4 µM	> 70 µM	35 µM	> 70 µM	> 70 µM	4.4 µM	8.7 µM	8.7 µM	> 0.11	> 0.11	0.81	selectivity ratio [20]: 0.39; selectivity ratio [21]: 0.11; selectivity ratio [22]: 0.39; selectivity ratio [23]: 0.21; selectivity ratio [24]: 0.39; selectivity ratio [25]: 3.1; selectivity ratio [26]: 3.1; selectivity ratio [27]: > 0.11; selectivity ratio [28]: 0.11; selectivity ratio [29]: > 0.11; selectivity ratio [30]: > 0.11; selectivity ratio [31]: 1.6; MIC [32]: 0.28 µM; selectivity ratio [33]: 24
Cc1cccc2c1-c1ccccc1[I+]2	18 µM	1.1 µM	2.3 µM	1.1 µM	2.3 µM	18 µM	36 µM	72 µM	> 72 µM	2.3 µM	> 72 µM	18 µM	> 72 µM	18 µM	36 µM	36 µM	36 µM	0.14	2.3	4.6	selectivity ratio [20]: 2.3; selectivity ratio [21]: 1.2; selectivity ratio [22]: 1.2; selectivity ratio [23]: 1.2; selectivity ratio [24]: 2.3; selectivity ratio [25]: 1.2; selectivity ratio [26]: 4.6; selectivity ratio [27]: 0.14; selectivity ratio [28]: 0.07; selectivity ratio [29]: 0.04; selectivity ratio [30]: 0.14; selectivity ratio [31]: 1.2; MIC [32]: 0.14 µM; selectivity ratio [33]: 19; selectivity ratio [34]: 37
Clc1cccc2c1-c1ccccc1[I+]2	< 0.27 µM	< 0.27 µM	< 0.27 µM	< 0.27 µM	< 0.27 µM	4.3 µM	8.6 µM	8.6 µM	8.6 µM	< 0.27 µM	8.6 µM	0.54 µM	0.54 µM	2.2 µM	1.1 µM	2.3 µM	1.1 µM	< 2.4	< 2.4	< 2.4	selectivity ratio [20]: < 2.4; selectivity ratio [21]: 1.2; selectivity ratio [22]: < 2.4; selectivity ratio [23]: < 2.4; selectivity ratio [24]: < 2.4; selectivity ratio [25]: < 2.4; selectivity ratio [26]: < 2.4; selectivity ratio [27]: 0.15; selectivity ratio [28]: 0.08; selectivity ratio [29]: 0.08; selectivity ratio [30]: 0.31; selectivity ratio [31]: < 2.4; MIC [32]: 0.28 µM; selectivity ratio [33]: 2.4; selectivity ratio [34]: 13
